Measurements taken from ChEMBL document CHEMBL4513216, “Probing the Open Global Health Chemical Diversity Library for Multistage-Active Starting Points for Next-Generation Antimalarials” (ACS Infect Dis, 2020).

Assay: Toxicity liver stage against HepG2, at 10uM
Assay type: cell-based
Parameters: test concentration 10 uM, cell line HepG2-A16-CD81EGFP
Details: human, HepG2-A16-CD81EGFP cells; read-out: INHIBITION
Procedure, shortened: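 Uninfected HepG2-A16-CD81EGFP cells, 3 × 10^3 per well, 1536-well, plated on prespotted compound at 10 μM final, parasite-free screening media added to match infected plates; puromycin 10 μM positive, DMSO 0.5% negative; run in parallel with 48 h PbLuc assay at 37 °C, 5% CO2; viability by CellTiter-Glo luminescence, normalized to controls.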
Work on `CC(C)(O)c1cc(CC2(NCc3ccco3)COC2)no1` yielded a cytotoxicity at 10 µM of -1.7%. For `CCCSc1nc(N)c(NC(=O)c2ccc(OC)c(OC)c2)c(=O)[nH]1`, the cytotoxicity at 10 µM was -8.7%. Work on `Cn1nc(CNC(=O)CN2C(=O)CCC2=O)cc1C1CC1` yielded a cytotoxicity at 10 µM of 2.89%. In the case of `COc1cccc(N2CC3(CCN(c4ccncn4)C3)CC2=O)c1` (stereo not drawn), the cytotoxicity at 10 µM is reported as 8.61%. `CCOC(=O)C1CN(S(=O)(=O)C2CC2)Cc2ncn(CC)c21` (stereo not drawn) gave a cytotoxicity at 10 µM of 6.71%. Molecule `CC(=O)N1CCC(c2nnc3ccc(C(=O)NC(C)C)cn23)C1` (stereo not drawn) has a cytotoxicity at 10 µM of 6.37%. `CNC(=O)N1CCc2nc(C(=O)Nc3cccnc3)sc2CC1` gave a cytotoxicity at 10 µM of 1.99%. In the case of `Cc1noc([C@@]23CCO[C@@H]2CCN(C(=O)CN(C)C)C3)n1`, the cytotoxicity at 10 µM is reported as 10.1%. `CCC(=O)NS(=O)(=O)c1cccnc1Nc1cccc(Cl)c1Cl` showed a cytotoxicity at 10 µM of 0.0207%. Molecule `COc1ncc(NC(=O)Nc2cc(C)ccc2OC)cn1` has a cytotoxicity at 10 µM of 2.76%. In the case of `CCn1nc(C)c2nnn(CC(=O)Nc3c(C)cccc3C)c(=O)c21`, the cytotoxicity at 10 µM is reported as 5.22%. `Cc1cc(Nc2ccc(F)cn2)cc(C2CCN(Cc3ncc[nH]3)C2)n1` (stereo not drawn) gave a cytotoxicity at 10 µM of -8.26%. `Cc1nn(C)cc1CN1CCN(CC2(c3ccccc3)CC2)CC1` showed a cytotoxicity at 10 µM of 1.25%. `CCC(=O)N1CCC(c2cncc(Oc3cccnc3)n2)CC1` gave a cytotoxicity at 10 µM of -4.69%. For `Cc1c(C(=O)N2CCC(c3nc(C)n4ccsc34)CC2)cnn1C`, the cytotoxicity at 10 µM was -4.41%. With `COc1ccc(CN2CCc3nc(C4CCCCN4C)ncc3C2)cc1` (stereo not drawn) the cytotoxicity at 10 µM was -1.08%. `O=C1CC(C(=O)Nc2nnc(-c3ccccn3)[nH]2)c2ccccc2N1` (stereo not drawn) showed a cytotoxicity at 10 µM of 7.92%. Work on `Cc1ccc(CC(=O)NC2CCN(c3cccc(Cl)c3)C2)cn1` (stereo not drawn) yielded a cytotoxicity at 10 µM of 2.49%. `O=C(CN1CCCS1(=O)=O)Nc1ccc(OC(F)F)cc1` showed a cytotoxicity at 10 µM of 1.34%. With `O=C(NCCNc1ncccn1)N1CCc2ccccc2C1` the cytotoxicity at 10 µM was -5.65%. With `Cn1cc(CN2CCCC3(CCN(C(=O)c4ccoc4)C3)C2)cn1` (stereo not drawn) the cytotoxicity at 10 µM was -71.9%. Molecule `c1ccc(-c2nnn3c2COC(CNCC2CC2)C3)cc1` (stereo not drawn) has a cytotoxicity at 10 µM of -77.8%. In the case of `O=C(c1ccncn1)N1CCC[C@]2(C[C@@H](OCC3CC3)CO2)C1`, the cytotoxicity at 10 µM is reported as -78.9%. `CS(=O)(=O)CC(=O)N1C[C@@H]2CN(Cc3ccoc3)CCO[C@@H]2C1` showed a cytotoxicity at 10 µM of -69.2%. With `CO[C@H]1CO[C@@]2(CCCN(S(=O)(=O)c3ccccc3)C2)C1` the cytotoxicity at 10 µM was -81.9%. Work on `Cc1cc(CN2CCC3(CC2)C(=O)NCCN3CC2CC2)oc1C` yielded a cytotoxicity at 10 µM of -67.5%. With `CCOCCn1c(=O)n(CCC(C)C)c2ncc(C(=O)O)cc21` the cytotoxicity at 10 µM was 2.62%. With `Cn1cc(-c2nc(CN3CCN(c4nccs4)CC3)cs2)cn1` the cytotoxicity at 10 µM was -7.45%. `CC(C)c1noc(CCCC(=O)N2CCN(Cc3ccncc3)CC2)n1` gave a cytotoxicity at 10 µM of -6.59%. Work on `COc1cccc2cc(CNC(=O)N3CCCC(O)C3)oc12` (stereo not drawn) yielded a cytotoxicity at 10 µM of -8.8%. Molecule `O=C(c1ccnc(C2CCNCC2)c1)N1CCCOCC1` has a cytotoxicity at 10 µM of -3.64%. For `CN(C)C(=O)COC1COC2(CCN(c3cccc(F)c3)CC2)C1` (stereo not drawn), the cytotoxicity at 10 µM was -66%. `O=C(O)[C@]12CCCN(Cc3ccco3)C[C@H]1CN(c1ncccn1)C2` gave a cytotoxicity at 10 µM of 7.34%. Work on `Cc1ccc(N2C[C@@H]3CN(Cc4csc(C)n4)CCO[C@@H]3C2)nn1` yielded a cytotoxicity at 10 µM of 7.64%. With `Cc1nc(COC[C@@]23CCC[C@@H]2CN(Cc2nccs2)C3)cs1` the cytotoxicity at 10 µM was 12.9%. In the case of `CCS(=O)(=O)N1CC[C@H](OC)[C@H]2CN(Cc3ccncc3)C[C@H]21`, the cytotoxicity at 10 µM is reported as 10.3%. Molecule `CCS(=O)(=O)N1Cc2ncn(C)c2C(COCC2CCOCC2)C1` (stereo not drawn) has a cytotoxicity at 10 µM of -72.6%. With `Cc1nc(COC[C@H]2CC[C@H]3[C@H](CCN3c3ncccn3)O2)cs1` the cytotoxicity at 10 µM was -71.2%. With `CCOCCN1Cc2cnn(C)c2C(COCC)C1` (stereo not drawn) the cytotoxicity at 10 µM was -62.6%. `c1cnc(N2CCO[C@H]3CN(Cc4csnn4)C[C@H]32)nc1` showed a cytotoxicity at 10 µM of -70.7%. `CN1CC(=O)N(c2ccccc2)CC12CCN(S(C)(=O)=O)C2` (stereo not drawn) showed a cytotoxicity at 10 µM of -75.7%. For `C[C@@H]1CN(C2CCOCC2)C[C@]12CCN(c1cccnc1)C2=O`, the cytotoxicity at 10 µM was 5.95%. With `O=C(CC1[C@H]2CN(C(=O)CO)C[C@@H]12)Nc1cccnc1` (stereo partly drawn) the cytotoxicity at 10 µM was 9.19%.
